Screening data as filed in PubChem BioAssay.
A selection: hits, their analogues and other compounds. The true share with any hit is near 1.6%.
MT1-MMP act inh = inhibitors of human MT1-MMP activation | P50281 | GFP/RFP ratio change, % at 20 µM | AID 651647 | HT1080 RFP-PRO-GFP cells, GFP/RFP ratio fluorescence, overnight; percent of plate control window, DMSO zero | 360,000 tested, 0.061% active;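 active means GFP/RFP ratio change of at least 30% with cell ATP level not reduced by more than half and red fluorescence within 50% of control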
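Assay system – RFP-PRO-GFP reporter HT1080 cells · Compound dosing – single dose of 20 µM compound, 1% DMSO final · Incubation – overnight compound exposure at 37 °C · Measure – GFP/RFP fluorescence ratio · Benchmarks – DMSO wells and RFP-L50D-GFP cells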
SKN-1 inh = inhibitors of C. elegans SKN-1. 360,000 tested, 0.49% active. inhibition, % at 21.8 µM. C. elegans VP596 Pgst-4::GFP/RFP ratio, acrylamide-induced, 24 h;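 active means interference check ratio from 0.5 to 1.5 plus GFP to RFP signal ratio inhibition reaching or exceeding a fixed threshold, cut at about 30% in these data, passing the limit was not always enough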
MsrA act = activates bovine MsrA enzyme; activation, % at 10.6 µM; 360,000 tested, 0.3% active; purified bovine MsrA, absorbance read-out; in the data active means activation above about 7.5%;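 further: 0% = vehicle and 100% = reference activator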
pCIP destab = compounds decreasing mouse p/CIP protein stability; 290,000 tested, 0.01% active; Q05BA5; F442A p/CIP-EGFP cells, EGFP fluorescence, 16 h; decrease of EGFP signal, % at 10 µM;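 active means EGFP signal decrease of at least 30% at 10 µM or well 3 SD below plate mean, unless failing retest; inactive means the rest, including hits failing retest or dose response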
MsrA inhibitor = inhibits bovine methionine sulfoxide reductase A. purified bovine MsrA, absorbance read-out. inhibition, % at 15.5 µM. 360,000 tested, 0.75% active. AID 651718; in the data active means inhibition above about 4.5%;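 further: 0% = vehicle wells with enzyme and 100% = reference inhibitor wells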
MT1-MMP act val = blocks activation of human MT1-MMP in validation testing | shares compounds with MT1-MMP act inh | HT1080 RFP-PRO-GFP cells, GFP and RFP fluorescence ratio, overnight | inhibition, % at 20 µM | 200 tested, 10% active;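 active means inhibition of at least 50% in the primary cell screen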
* hit, by the source's call; . = not tested or not shown.

SMILES	MT1-MMP act inh	SKN-1 inh	MsrA act	pCIP destab	MsrA inhibitor	MT1-MMP act val
CCn1c(SCC(=O)N2CCCCC2C)nnc1-c1ccco1 (stereo not drawn)	-1	7	3	6	-1	.
COc1ccc(Cl)cc1NC(=O)NCC1CCN(Cc2cc(C)ccc2C)CC1	3	11	0	-4	0	.
COc1ccc(Nc2nc(N)c3ccccc3n2)c(OC)c1	39*	2	-4	18	0	27
CC1(C)Cc2c(sc3nc(-c4ccccc4)n(N)c(=O)c23)CO1	-1	-8	-4	3	1	.
Cc1cccc2c1NC1(CCCC1)CC2C (stereo not drawn)	30*	6	1	-8	0	-1
CC1CCN(C(=O)C2CCN(S(=O)(=O)c3cccs3)CC2)CC1	-1	-2	-8	6	0	.
CC(C)(C)c1ccc(OCCNC(=O)c2ncn[nH]2)cc1	36*	-14	0	2	-1	5
CC(=O)Oc1ccc2oc(/C=C/N(C)C)c([N+](=O)[O-])c2c1	45*	29	0	-8	4	36
Nc1ccc(NC(=O)c2ccccc2)c2c1C(=O)c1ccccc1C2=O	38*	8	3	0	0	27
COc1cccc2c1OC[C@@H](CO)[C@H]2N(C)C(=O)Nc1ccc(Cl)cc1Cl	32*	-6	-10	-8	0	13
COc1ccccc1NC(=O)CCN1C(=O)/C(=C\c2cc(OC)c(OC)c(OC)c2)SC1=S	36*	5	2	-4	0	20
O=C(N[C@H](Cc1ccccc1)C(=O)N1CCCN(Cc2ccccc2F)CC1)[C@H]1O[C@@H](n2ccc(=O)[nH]c2=O)[C@H](O)[C@@H]1O	.	.	.	.	-1	.
CCOC(=O)C(=CNc1ccc(Cl)cn1)C(=O)OCC	0	-11	7	-8	4	.
CCN(CC)S(=O)(=O)c1ccc(N/N=C(\C)c2ccc3c(c2)OCO3)c([N+](=O)[O-])c1	17	3	-4	-2	-1	.
Oc1ccc(N=Nc2cccc(C(F)(F)F)c2)cc1C=Nc1ccc(N2CCOCC2)cc1	45*	7	0	-18	-1	14
Cc1ccc(N=Nc2ccc(O)c3ncccc23)cc1C	11	9	-2	-1	-2	.
Cc1ccccc1CN1[C@@H](C)[C@H](c2ccccc2)Oc2cccc(N3CCCC3)c2S1(=O)=O	.	.	.	.	3	.
Cc1cccc2cc(/C=C3\N=C(c4ccccc4)OC3=O)c(N3CCOCC3)nc12	0	82	-3	-6	0	.
C=CCNc1cccc2c1S(=O)(=O)N[C@H](CC(C)C)CO2	.	.	.	.	1	.
O=C1c2ccccc2-c2cccnc21	-1	-21	-4	6	1	.
Cn1ccc(-c2ccccc2)n1	3	-2	1	10	1	.
Cc1cc2cc(CN3C(=O)c4ccccc4C3=O)ccc2n1C	32*	46*	-5	-17	-1	13
CCOC(=O)CCCCCC(=O)Nc1ccc2c(c1)C(=O)N([C@H](C)CO)C[C@@H](C)[C@@H](CN(C)S(=O)(=O)c1ccc(C)cc1)OCCCC[C@H](C)O2	.	.	.	.	0	.
Cc1ccc(NC(=S)NCc2ccc3c(c2)cc(C)n3C)c(C)c1	33*	28	-2	-4	0	6
O=C(O)c1ccc(N=N/C(=N\Nc2ccc(C(=O)O)cc2)c2ccccc2)cc1	31*	14	0	.	0	23
SMILES	MT1-MMP act inh	SKN-1 inh	MsrA act	pCIP destab	MsrA inhibitor	MT1-MMP act val
O=C(O)c1ccccc1C(=O)Nc1ccc(Nc2ccccc2)cc1	33*	4	-3	.	1	11
CC(C)/C=N/Nc1nc2c(c(=O)n(C)c(=O)n2C)n1C	3	3	-3	7	0	.
Nc1nnc(SCC(=O)N2CCN(c3ccccc3)CC2)n1-c1ccccc1	-1	2	-13	-2	0	.
O=C(N[C@@H](Cc1cccnc1)C(=O)N1CCC[C@H]1C(=O)NCCc1ccccc1Cl)c1ccccc1	.	.	.	.	0	.
CN(C)c1ccc(N=Nc2cccc3ccoc23)cc1	5	29	-4	4	1	.
O=C(NCc1ccccc1)[C@@H]1CCCN1C(=O)[C@H]1CCCN1C(=O)c1ccc(F)c(C(F)(F)F)c1	.	.	.	.	0	.
CN(CCCS(=O)(=O)[O-])c1ccc(/C=C/c2ccc3ccccc3[n+]2C)cc1	40*	37*	-2	-4	1	17
Cc1nn(C(=O)CCC(=O)NCCc2ccccc2)c2ccccc12	-2	13	-2	-4	0	.
CCn1c(O)c(/C=N/n2cnnc2)sc1=S	30*	2	-13	-16	0	3
Cc1ccc(/C=N/NC(=O)c2nnn(-c3nonc3N)c2CN(C)C)o1	-4	20	-2	-12	3	.
CCOC(=O)C1=CCC(c2ccc([N+](=O)[O-])cc2)N(S(=O)(=O)c2ccc(C)cc2)C1 (stereo not drawn)	.	.	.	.	0	.
O=C(CCCN=C1NS(=O)(=O)c2ccccc21)OCc1ccc(F)cc1	-3	-5	-5	.	1	.
COc1ccccc1NC(=O)c1ccc(S(=O)(=O)N(C)c2ccccc2OC)cc1	35*	2	-10	.	1	10
Fc1ccccc1/C=N/n1c(C2CCCCC2)n[nH]c1=S	0	10	2	-4	2	.
Nc1ccc(N2CCN(C(=O)c3ccco3)CC2)cc1	43*	11	1	2	-1	1
CN(C)c1ccc(N=Cc2cccn2C)cc1	39*	14	0	-8	-1	2
O=S(=O)(O)c1cc(Cl)cc(N=Nc2ccc(O)cc2O)c1O	62*	89	-9	.	1	46
O=C(NCc1ccccc1)[C@@H]1CCCN1C(=O)[C@H]1CCCN1C(=O)c1cc(F)cc(F)c1	.	.	.	.	0	.
NC(=O)c1c(N)[nH]c(C(=O)c2ccccc2)c1-c1ccccc1Cl	.	.	.	.	1	.
C/C(=C/c1oc2ccc(O)cc2c1[N+](=O)[O-])N(C)C	43*	13	-4	6	2	32
Nc1cccc2[nH]c(C(F)(F)F)nc12	51*	7	-3	-1	-1	27
COc1ccc(-c2nnc(NC(=O)CSc3ccc(Cl)cc3)s2)cc1OC	37*	9	-2	-11	3	6
Cc1ccc(C2CC(=O)Oc3cc(O)ccc32)cc1 (stereo not drawn)	38*	35*	-3	-18	0	16
CC1=C/C(=C(/c2cc(C)c(O)c(Br)c2)c2ccccc2S(=O)(=O)O)C=C(Br)C1=O	63*	51*	-2	-10	1	50*
Cc1cc2cc(CNC(=S)Nc3ccc(OC(F)F)cc3)ccc2n1C	47*	46*	-11	-4	1	19
CCOC(=O)C1=C(C(=O)OCC)C2N(Cc3ccc(Br)cc3)c3ccccc3[C@@]23C[C@@H](C(=O)OC)N(S(=O)(=O)c2ccc(F)cc2)C3=N1 (stereo partly drawn)	.	.	.	.	0	.
CNc1c(C(=O)O)ccc2c1C(=O)c1ccccc1C2=O	34*	16	-3	-14	1	26
COc1ccc(C(=O)NCc2ccc3c(c2)cc(C)n3C)cc1	31*	44*	-6	-10	1	2
